Results on 12 compounds are retold here after ChEMBL document CHEMBL3784946, “Antiviral Merosesquiterpenoids Produced by the Antarctic Fungus Aspergillus ochraceopetaliformis SCSIO 05702” (J Nat Prod, 2016).

The structures appear in SMILES notation. ≈ marks a conversion by molar mass, not a printed value. Calls of active or inactive are those of the source. No cut-off for these calls is given here. A value given as a limit tells only on which side of the number the result lay.

In data set [1] the test system is Staphylococcus aureus. Nature of the data set: Antibacterial activity against Staphylococcus aureus after 24 hrs by agar dilution method. It counts as functional. Background: In agar dilution, organisms are placed on agar that contains the substance at set levels.
The subject of another data set is HeLa. Nature of the data set: Cytotoxicity against human HeLa cells assessed as reduction in cell viability after 72 hrs by CCK8 assay. It counts as functional, cell-based. The essentials:
(§1)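 Cells grown in RPMI or DMEM with 10% FBS and 1% penicillin/streptomycin at 37 °C under 5% CO2. Seeded at 400–800 cells/well and exposed to graded compound concentrations or solvent control for 72 h. Viability read by CCK-8 absorbance at 450 nm, and IC50 derived from dose–response curves.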
In general terms: Tetrazolium assays rely on reduction of a dye to a coloured formazan, in cell work by metabolically active cells.

For a further data set, the system named is A549. The data set can be described thus: Cytotoxicity against human A549 cells assessed as reduction in cell viability after 72 hrs by CCK8 assay. The class given is functional, cell-based. In short, it runs like this:
as §1

A further data set concerns HL-60. Nature of the data set: Cytotoxicity against human HL60 cells assessed as reduction in cell viability after 72 hrs by CCK8 assay. It counts as functional, cell-based. In short, it runs like this: as §1
For data set [2], the system named is Staphylococcus aureus. The data set can be described thus: Antibacterial activity against Staphylococcus aureus assessed as growth inhibition at 0.01 to 100 ug/ml after 24 hrs by agar dilution method. It counts as functional, organism-based. The essentials: (§2)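 Bacteria grown on LB agar plates at 37 °C. Samples were dissolved in DMSO and serially diluted 2-fold from 100 to 0.01 μg/mL. 5 μL of each dilution was loaded onto a 5 mm paper disk placed on the plate. After 24 h, inhibition zone diameters (mm) were recorded. MIC was the lowest concentration with no visible growth. Ciprofloxacin lactate served as positive control.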

Data set [3] relates to Mycobacterium tuberculosis. Nature of the data set: Antitubercular activity against Mycobacterium tuberculosis H37Ra assessed as growth inhibition at 100 ug/ml after 7 days by Alamar blue assay. It counts as functional, organism-based. The essentials: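 M. tuberculosis H37Ra exposed 7 days to material at 100 μg/mL (from 10 mg/mL DMSO stock; 1% v/v DMSO). Growth measured by Alamar Blue fluorescence, with inhibition expressed relative to bacteria-only controls.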

For another data set, the system named is Escherichia coli. The data set can be described thus: Antibacterial activity against Escherichia coli assessed as growth inhibition at 0.01 to 100 ug/ml after 24 hrs by agar dilution method. The class given is functional, organism-based. In short, it runs like this: as §2
The next data set concerns HT-29. Nature of the data set: Cytotoxicity against human HT-29 cells assessed as reduction in cell viability after 72 hrs by CCK8 assay. It counts as functional, cell-based. In short, it runs like this: as §1
For the next data set, the system named is U-937. Nature of the data set: (§3) Cytotoxicity against human U937 cells assessed as reduction in cell viability after 72 hrs by CCK8 assay. The class given is functional, cell-based. The essentials:
as §1

Data set [4] relates to Mycobacterium tuberculosis. Nature of the data set: Antitubercular activity against Mycobacterium tuberculosis H37Ra after 7 days by Alamar blue assay. It counts as functional. The settings on record: 168 h. The essentials: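 M. tuberculosis H37Ra exposed 7 days to 2-fold dilution series from 100 μg/mL downward (10 mg/mL DMSO stock; 1% v/v DMSO at top). Growth measured by Alamar Blue fluorescence.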
On the technique in general: The colour change of resazurin is a common sign of viable cells or microbes.

Data set [5] in a line: as §3. The class given is functional, cell-based. The settings on record: U-937, 72 h. The essentials: as §1
A further data set relates to Influenza A virus H3N2. Nature of the data set: Antiviral activity against Influenza A virus H3N2 infected in MDCK cells assessed as inhibition of virus-induced cytopathic effect after 48 hrs by crystal violet staining-based microplate reader analysis. The class given is functional, organism-based. In short, it runs like this: (§4)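 Confluent MDCK monolayers infected with influenza virus for 1 h at 37 °C. Virus was removed, and cells were kept in RPMI 1640 with 4 μg/mL trypsin plus graded compound concentrations for 48 h at 37 °C. Cells were then fixed in 4% formaldehyde and stained with 0.1% crystal violet, with absorbance read at 570 nm. IC50 is the concentration giving 50% […] at 48 h. Values are means of three independent experiments.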

Another data set deals with Influenza A virus. The data set can be described thus: Antiviral activity against Influenza A virus H1N1 infected in MDCK cells assessed as inhibition of virus-induced cytopathic effect after 48 hrs by crystal violet staining-based microplate reader analysis. The class given is functional, organism-based. The essentials: as §4
The nature of data set [6]: Selectivity index, ratio of CC50 for MDCK cells to IC50 for Influenza A virus H3N2 infected in MDCK cells. It counts as functional. The essentials:
(§5)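 SI calculated as CC50 divided by IC50, both from the CPE-inhibition assay on MDCK cells. The underlying values are means of three independent experiments.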

Data set [7] is described as follows: Cytotoxicity against MDCK cells after 48 hrs by crystal violet staining-based microplate reader analysis. The class given is cell-based, Canis lupus familiaris. The following applies: dog. The essentials:
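CC50 taken from the CPE-inhibition assay format on MDCK cells, with crystal violet read-out. Values are means ± SD of three independent experiments.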

Data set [8] in a line: Selectivity index, ratio of CC50 for MDCK cells to IC50 for Influenza A virus H1N1 infected in MDCK cells. It counts as functional. In short, it runs like this: as §5

For orientation: MIC means the lowest concentration found to suppress growth. Low values mean inhibition by little substance, high ones a need for much substance. As to `CC(O)C(=O)O.O=C(O)c1cn(C2CC2)c2cc(N3CCNCC3)c(F)cc2c1=O` [CIPROFLOXACIN LACTATE], in the data set on Staphylococcus aureus [1], it took 1.25 µg/mL to inhibit growth (MIC).

As for `Cc1oc(=O)c2c(c1C)O[C@@]1(C)[C@H](C2)[C@@H](C)[C@]2(O)CC(=O)C(C)(C)C(=O)[C@@]2(O)[C@H]1O`, the outcome in the data set with HeLa, in the data set with A549, with HL-60, in the data set with HT-29 and with U-937 was inactive. Also, the “growth inhibition (GI)” value (in the data set with Staphylococcus aureus [2]; in data set [3]; in the data set with Escherichia coli) was “inactive” each time.

For `Cc1oc(=O)c2c(c1C)O[C@@]1(C)C(=C2)[C@@H](C)[C@]2(O)CC(=O)C(C)(C)C(=O)[C@@]2(O)[C@H]1O`, the outcome with HeLa, with A549, with HL-60, in the data set on HT-29 and with U-937 was inactive. In addition, the “growth inhibition (GI)” value (in the data set on Staphylococcus aureus [2]; in data set [3]; in the data set with Escherichia coli) was “inactive” throughout.

The MIC90 is the lowest concentration that inhibits either 90% of growth or 90% of the strains tested, depending on the study. Consider `NNC(=O)c1ccncc1` [ISONIAZID], for which the MIC90 in data set [4] came out at 2.04 µM (≈ 0.28 µg/mL).

What is called IC50 is the point on the concentration scale where inhibition reaches its midpoint. On to `CC(=O)O[C@H]1C(=O)[C@@]2(C)[C@H]([C@H](OC(=O)c3ccccc3)[C@]3(O)C[C@H](OC(=O)[C@H](O)[C@@H](NC(=O)c4ccccc4)c4ccccc4)C(C)=C1C3(C)C)[C@]1(OC(C)=O)CO[C@@H]1C[C@@H]2O` [PACLITAXEL], for which the IC50 in the data set with HT-29 (HT-29, 72 h) worked out at 3.04 nM; in data set [5] it was 1.66 nM.

For the compound `Cc1oc(=O)c2c(c1C)O[C@@]1(C)[C@@H]([C@@H](C)[C@]3(O)CC(=O)C(C)(C)C(=O)[C@@]3(O)[C@H]1O)[C@H]2O`, the result with HeLa, in the data set with A549, in the data set with HL-60, in the data set on HT-29 and with U-937 was inactive. Besides, the “growth inhibition (GI)” value (with Staphylococcus aureus [2]; in data set [3]; in the data set with Escherichia coli) was “inactive” each time.

Consider `Cc1oc(=O)c2c(c1C)O[C@]1(C)[C@H](O)C[C@@]3(O)C(C)(C)C(=O)CC[C@]3(C)[C@H]1C2`, for which the outcome with HeLa, in the data set on A549, in the data set on HL-60, in the data set on HT-29 and in the data set on U-937 was inactive. Further, the “growth inhibition (GI)” value (in the data set on Staphylococcus aureus [2]; in data set [3]; with Escherichia coli) was “inactive” each time.

In the case of `CCOC(=O)C1=C[C@@H](OC(CC)CC)[C@H](NC(C)=O)[C@@H](N)C1` [OSELTAMIVIR], the concentration for half-maximal inhibition (IC50) turned out to be 18.5 nM in the data set with Influenza A virus H3N2 and 16.9 nM with Influenza A virus.

As a reminder, the CC50 is the concentration that lowers cell viability or growth by half. A high value points to lower toxicity to the cells. Take `CO[C@H]1c2c(c(C)c(C)oc2=O)O[C@@]2(C)[C@H]1[C@@H](C)[C@]1(O)CC(=O)C(C)(C)C(=O)[C@@]1(O)[C@H]2O`: in [6], the “Ratio CC50/IC50” value is reported as 1.71. Also, the result with HeLa, in the data set on A549, in the data set with HL-60, in the data set with HT-29 and with U-937 was inactive. In addition, the “growth inhibition (GI)” value (with Staphylococcus aureus [2]; in data set [3]; in the data set with Escherichia coli) was “inactive” in each case. The figures for the IC50 in the data set with Influenza A virus H3N2 and in the data set with Influenza A virus were 12200 nM and above 20000 nM, respectively. For the same compound, the midpoint of cytotoxicity in data set [7], the CC50 at 48 h, lay at 20900 nM.

Take `CC[C@H]1O[C@@H]2O[C@H](/C=C/C=C/C=C/c3oc(=O)cc(OC)c3C)[C@H](O)[C@]2(C)[C@@]1(C)O`: the “Ratio CC50/IC50” value in data set [6] stood at 0.29; in [8], 0.44. In addition, the result in the data set on HeLa, with A549, in the data set with HL-60, in the data set with HT-29 and with U-937 was inactive. The “growth inhibition (GI)” value (with Staphylococcus aureus [2]; in data set [3]; in the data set on Escherichia coli) was “inactive” throughout. For the same compound, the figures for the IC50 in the data set on Influenza A virus H3N2 and in the data set with Influenza A virus were 840 nM and 540 nM, respectively. Moreover, it took 240 nM to reach half-maximal cytotoxicity in data set [7] (CC50 at 48 h).

As for `CC[C@H]1O[C@@H]2O[C@@H]3[C@H](O)[C@@H](/C=C/C=C/c4oc(=O)cc(OC)c4C)O[C@@H]3[C@]2(C)[C@@]1(C)O`, the outcome in the data set on HeLa, in the data set with A549, with HL-60, in the data set on HT-29 and in the data set on U-937 was inactive. The “growth inhibition (GI)” value (with Staphylococcus aureus [2]; in [3]; in the data set with Escherichia coli) was “inactive” in each case.

For the compound `CC[C@H]1O[C@@H]2O[C@H](/C=C/C=C\C=C\c3oc(=O)cc(OC)c3C)[C@H](O)[C@]2(C)[C@@]1(C)O`, the “Ratio CC50/IC50” value in [6] worked out at 0.81; in [8] it was 2.35. Moreover, the result in the data set on HeLa, with A549, in the data set on HL-60, in the data set on HT-29 and in the data set on U-937 was inactive. Moreover, the “growth inhibition (GI)” value (with Staphylococcus aureus [2]; in [3]; in the data set with Escherichia coli) was “inactive” throughout. Moreover, the figures for the concentration for half-maximal inhibition (IC50) with Influenza A virus H3N2 and in the data set on Influenza A virus were 660 nM and 230 nM, respectively. Also, the CC50 at 48 h in data set [7] came out at 540 nM.
